ChEMBL document CHEMBL3580585, “The synthesis of sulforaphane analogues and their protection effect against cisplatin induced cytotoxicity in kidney cells” (2014)
Active and inactive are the calls of the source. The rule behind the calls is not given here.

Legend:
LLC-PK1 [1] = assay: Renoprotective activity against cisplatin-induced cytotoxicity in pig LLC-PK1 cells assessed as decrease in phoshorylated JNK level by western blot analysis in presence of 25 uM cisplatin; assay type: functional, cell-based; conditions: Sus scrofa
Procedure, shortened: (§1)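 LLC-PK1 cells were exposed to cisplatin together with several concentrations of test compound. Phospho-JNK, p53 and cleaved caspase-3 protein levels were measured 24 h after cisplatin treatment.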

LLC-PK1 [2] = assay: Renoprotective activity against cisplatin-induced cytotoxicity in pig LLC-PK1 cells assessed as increase in cell survival at >1 uM by cell imaging analysis in presence of 25 uM cisplatin; assay type: functional, cell-based; conditions: Sus scrofa
LLC-PK1 [3] = assay: Renoprotective activity against cisplatin-induced cytotoxicity in pig LLC-PK1 cells assessed as decrease in cleaved caspase-3 level by western blot analysis in presence of 25 uM cisplatin; assay type: functional, cell-based; conditions: Sus scrofa; procedure, shortened: as §1
LLC-PK1 [4] = assay: Renoprotective activity against cisplatin-induced cytotoxicity in pig LLC-PK1 cells assessed as decrease in p53 level at 2.5 uM by western blot analysis in presence of 25 uM cisplatin; assay type: functional, cell-based; conditions: Sus scrofa; procedure, shortened: as §1
LLC-PK1 [5] = assay: Renoprotective activity against cisplatin-induced cytotoxicity in pig LLC-PK1 cells assessed as cell survival at 2.5 uM after 24 hrs by WST-1 assay in presence of 25 uM cisplatin (reference value: 60%); assay type: functional, Sus scrofa
Procedure, shortened: (§2)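 Pig kidney LLC-PK1 cells were given 25 µM cisplatin to cause oxidative stress, alongside test compound in dose-response format, up to 10 µM, or up to 2.5 µM for analogues toxic at high doses. Survival was read by WST-1 assay […]. Potency was taken as the concentration giving more than 60% cell survival.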

LLC-PK1 [6] = assay: Renoprotective activity against cisplatin-induced cytotoxicity in pig LLC-PK1 cells assessed as decrease in apoptotic cells at 25 uM after 24 hrs by Tali image-based cytometer analysis in presence of cisplatin; assay type: functional, cell-based; conditions: Sus scrofa
Procedure, shortened: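 LLC-PK1 cells were co-treated with cisplatin and test compound, then stained so that dead cells show red and apoptotic cells green. The percentage of apoptotic cells was counted on a Tali image-based cytometer.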

LLC-PK1 [7] = assay: Renoprotective activity against cisplatin-induced cytotoxicity in pig LLC-PK1 cells assessed as cell survival at 10 uM after 24 hrs by WST-1 assay in presence of 25 uM cisplatin (reference value: 60%); assay type: functional, Sus scrofa; procedure, shortened: as §2

Q: For S=C=NCC(c1ccccc1)c1ccccc1, which Activity (LLC-PK1 [1]) is on record?
A: The Activity was “Dose-dependent effect”.

Q: And the Activity (LLC-PK1 [2])?
A: Its Activity is “Active”.

Q: And the Activity (LLC-PK1 [3])?
A: Its Activity is “Dose-dependent effect”.

Q: What about the Activity (LLC-PK1 [4]) of the same compound?
A: Its Activity is “Active”.

Q: And the Activity (LLC-PK1 [5])?
A: The Activity was 93%.

Q: And the Activity (LLC-PK1 [6])?
A: Its Activity is “Active”.

Q: How did the Activity (LLC-PK1 [5]) turn out when S=C=NCCc1ccc(N=C=S)cc1 was run?
A: The Activity was greater than 80%.

Q: Oc1ccc(CCN=C=S)cc1 was tested. Which Activity (LLC-PK1 [5]) did it give?
A: Its Activity is greater than 80%.

Q: How did the Activity (LLC-PK1 [5]) turn out when S=C=NCc1cccc(Cl)c1 was run?
A: Its Activity is greater than 80%.

Q: For C[S+]([O-])CCCCN=C=S (stereo not given) [SULFORAPHANE], which Activity (LLC-PK1 [7]) is on record?
A: The Activity was greater than 77%.
